Data set [1] has as its system differentiated SHSY-5Y cells. As to the kind of experiment: MTT cell viability. Format: cell-based, human. To be noted: 12.5–100 μg mL^−1, 24 h. Summed up:
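Neuron-like cultures made by differentiating SH-SY5Y with 10 μM retinoic acid for 8 days, then 25 nM BDNF for 5 days. Cells incubated 24 h with test compound at 12.5–100 μg mL⁻¹. Controls: untreated cells, and cells given 1.0% Triton X-100. MTT (5 mg mL⁻¹ solution) added for 3 h at 37 °C, formazan dissolved in DMSO, absorbance read at 570 nm. Three independent experiments, mean ± SD.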

Data set [2] has as its system differentiated SHSY-5Y cells. As to the kind of experiment: Genotoxicity analysis by Hoechst 33258 fluorescent nuclear staining. Format: cell-based, human. The conditions noted are these: for genotoxic properties on the differentiated SHSY-5Y cells: 100 μg mL^−1; for Mean NA/1000 cells ± SD: 100 μg mL^−1, 24 h, nuclear abnormalities. Summed up:
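SH-SY5Y differentiated with 10 μM retinoic acid for 8 days (medium refreshed every 2 days), then 25 nM BDNF for 5 days. Test compound applied for 24 h. Cells washed in PBS, fixed in 4% paraformaldehyde at 4 °C for 30 min, then stained with Hoechst 33258 (1 mM) for 5 min at room temperature. Micronuclei, lobbed and notched nuclei scored by fluorescence microscopy in 1000 cells per treatment, in triplicate.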

Data set [3] can be described thus: Experimental water solubility by HPLC. Format: physicochemical.
A short description of data set [4]: log P by shake-flask method. Format: physicochemical. The conditions noted are these: n-octanol/phosphate buffer solution (PBS), pH 7.4. Summed up:
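Shake-flask partition. About 5 mg of test compound dissolved in 1 mL n-octanol and mixed with an equal volume of PBS, pH 7.4. Mixture inverted 200 times over 5 min, then left 30 min to separate. Each phase assayed by HPLC (C18, 250 × 4.6 mm, isocratic H₂O/ACN + 0.1% TFA, 1 mL min⁻¹). log P taken from the concentration ratio of unionized compound between the phases.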

For data set [5], the system named is Aβ1–42 aggregation. Type of data set: cell-based, human. The conditions noted are these: Congo red staining, experimental AD model. Summed up: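 Differentiated SH-SY5Y cells (retinoic acid, then BDNF) given 20 μM pre-fibrillised Aβ1–42 with test compound. Cells then fixed with 4% paraformaldehyde in PBS at 4 °C for 30 min and PBS-washed. Congo red (1 μM) added for 1 h in the dark, followed by three PBS washes. Bound dye extracted with DMSO, with absorbance read at 497 nm.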

In data set [6] the test system is differentiated SHSY-5Y cell cultures. Format: cell-based, human. To be noted: compound 50 μg mL^−1, Aβ1–42 20 μM, 24 h. The procedure, abridged:
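AD model: SH-SY5Y cells differentiated with retinoic acid then BDNF, then exposed to 20 μM Aβ1–42 (fibrillised 24 h in medium). 10⁵ cells seeded; Aβ1–42 with or without test compound (25 or 50 μg mL⁻¹) for 24 h. Cells trypsinised 3 min at 37 °C, spun 500 × g 5 min, stained in binding buffer with Annexin V-FITC and propidium iodide 5 min at room temperature, then analysed by flow cytometry.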

Values after ≈ are worked out from the molar mass of the structure shown.

As for `Brc1ccc(-c2csc(/C=C/c3ccccc3)n2)cc1` [6e, (E)-4-(4-Bromophenyl)-2-styrylthiazole], in data set [1], the “cytotoxic effect on the differentiated SHSY-5Y cells (MTT cell viability)” value is reported as “no cytotoxic effect”. Also, in data set [2], the “genotoxic properties on the differentiated SHSY-5Y cells” value was “did not enhance the genotoxic properties” and the “Mean NA/1000 cells ± SD” value is 0.017 NA/1000 cells. Also, the solubility in data set [3] was found to be 0.0175 µg/mL (≈ 0.0511 µM). In data set [4], this compound had a lipophilicity (logP) of 4.87.

In the case of `COc1ccc(/C=C/c2nc(-c3ccc(OC)cc3)cs2)cc1` [6i, (E)-4-(4-Methoxyphenyl)-2-(4-methoxystyryl)thiazole], in data set [1], the “cytotoxic effect on the differentiated SHSY-5Y cells (MTT cell viability)” value is reported as “no cytotoxic effect”. In addition, in data set [2], the “genotoxic properties on the differentiated SHSY-5Y cells” value is “did not enhance the genotoxic properties” and the “Mean NA/1000 cells ± SD” value came out at 0.017 NA/1000 cells. Also, in data set [5], the “preventive activity against Aβ1–42 aggregation” value was “over 80%”. Further, the “reduction of the apoptotic cell death ratio” value in data set [6] worked out at 30%. The compound also yielded a solubility in data set [3] of 0.0719 µg/mL (≈ 0.222 µM). Further, the logP in data set [4] was determined as 4.18.

Broadly, the solubility is the dissolved amount per volume that the medium holds. A high value points to much dissolved substance. The term logP denotes the decadic logarithm of the partition coefficient of the neutral form, usually between octanol and water. Higher therefore signals higher lipophilicity.

Source of the values: publication PMC10650344 (RSC Medicinal Chemistry, 2023).
